In brackets after ≈: the same amount, converted by molar mass.
Tests used:
Homo sapiens = species: Homo sapiens; test: Selectivity ratio of IC50 for full length C-terminal His6x-tagged recombinant human HDAC8 to IC50 for N-terminal GST-tagged recombinant HDAC6 (unknown origin)
[1] = Selectivity ratio of IC50 for HDAC1/2 in human HeLa cell nuclear extract to IC50 for N-terminal GST-tagged recombinant HDAC6 (unknown origin); format: cell-based
How it was run: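 HDAC6 leg: 1 nM GST-HDAC6 with 8 μM Ac-Arg-Gly-Lys(Ac)-AMC. Nuclear-extract leg: 30 μg/mL HeLa nuclear extract (mainly HDAC1/2) with 20 μM of the same substrate in 50 mM Tris-Cl, 137 mM NaCl, 2.7 mM KCl, 1 mM MgCl2, pH 8.0.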

[2] = Kinetic solubility of the compound in potassium phosphate buffer at pH 6.8 by turbidometric analysis; format: physicochemical; conditions: read-out: Kinetic_solubility
[3] = biological target: T1, Protein deacetylase HDAC6 (Homo sapiens, UniProt Q9UBN7); test: Inhibition of HDAC6 in human HeLa cells using acetyl tubulin as substrate assessed as Ac-tubulin accumulation in cytosol after 6 hrs by immunofluorescence assay
T1 sequence (Q9UBN7 whole entry): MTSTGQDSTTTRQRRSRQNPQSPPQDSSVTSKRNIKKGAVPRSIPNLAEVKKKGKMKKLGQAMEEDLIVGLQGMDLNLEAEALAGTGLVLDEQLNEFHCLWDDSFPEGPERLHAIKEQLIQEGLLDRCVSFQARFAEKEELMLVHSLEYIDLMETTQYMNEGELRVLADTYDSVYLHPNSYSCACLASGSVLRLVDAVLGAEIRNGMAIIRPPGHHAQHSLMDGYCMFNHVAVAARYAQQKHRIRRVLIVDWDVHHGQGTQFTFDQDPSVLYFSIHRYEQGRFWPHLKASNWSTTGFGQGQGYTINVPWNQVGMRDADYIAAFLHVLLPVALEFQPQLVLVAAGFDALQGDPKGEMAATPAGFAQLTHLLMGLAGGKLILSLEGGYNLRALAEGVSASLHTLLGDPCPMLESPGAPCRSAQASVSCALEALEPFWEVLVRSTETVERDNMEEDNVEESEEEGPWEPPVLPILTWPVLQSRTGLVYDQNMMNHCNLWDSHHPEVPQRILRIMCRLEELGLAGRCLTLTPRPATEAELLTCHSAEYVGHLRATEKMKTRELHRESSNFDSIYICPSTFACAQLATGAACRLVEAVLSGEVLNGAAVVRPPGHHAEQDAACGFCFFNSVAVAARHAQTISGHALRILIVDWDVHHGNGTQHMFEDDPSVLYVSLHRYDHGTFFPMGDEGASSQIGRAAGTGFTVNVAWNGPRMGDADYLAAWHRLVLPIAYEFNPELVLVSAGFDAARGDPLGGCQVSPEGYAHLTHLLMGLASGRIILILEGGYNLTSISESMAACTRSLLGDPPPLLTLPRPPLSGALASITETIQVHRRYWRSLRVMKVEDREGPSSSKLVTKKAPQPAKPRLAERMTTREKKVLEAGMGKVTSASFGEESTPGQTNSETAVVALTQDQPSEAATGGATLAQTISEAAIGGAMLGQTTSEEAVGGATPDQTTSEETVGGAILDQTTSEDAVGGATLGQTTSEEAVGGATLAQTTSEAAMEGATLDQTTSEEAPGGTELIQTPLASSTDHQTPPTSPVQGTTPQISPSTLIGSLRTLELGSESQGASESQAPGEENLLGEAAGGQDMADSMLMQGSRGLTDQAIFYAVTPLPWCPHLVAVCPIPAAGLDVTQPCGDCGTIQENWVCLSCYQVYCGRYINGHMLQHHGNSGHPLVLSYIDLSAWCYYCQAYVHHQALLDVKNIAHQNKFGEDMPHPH

[4] = biological target: T2, Protein deacetylase HDAC6 (Homo sapiens) (UniProt Q9UBN7); test: Inhibition of HDAC6 in human HeLa cells using acetyl tubulin as substrate assessed as Ac-Lys accumulation in nuclear histones at 20 uM after 24 hrs by immunofluorescence assay relative to control
T2 sequence (whole entry): T1 sequence (Q9UBN7 whole entry)

[5] = biological target: T1, Protein deacetylase HDAC6; test: Inhibition of N-terminal GST-tagged recombinant HDAC6 (unknown origin) assessed as deacetylation of Ac-Arg-Gly-Lys (Ac) after 1 hr by fluorescence plate reader analysis in presence of trypsin

| Structure (SMILES) | Ratio IC50 (Homo sapiens) | Ratio IC50 [1] | solubility kinetic [2] [µM] | IC50 [3] [µM] | inhibition [4] [%] | IC50 [5] [µM] |
| --- | --- | --- | --- | --- | --- | --- |
| O=C(NO)c1ccc2c(c1)CCCN(C(=O)C1CCCCCC1)C2 | 40 | > 200 | > 200 | 2.9 | < 20 | 0.34 |
| Cn1cccc1C(=O)N1CCc2ccc(C(=O)NO)cc2CC1 | 40 | 480 | > 200 | 1.51 | < 20 | 0.13 |
| Cn1cccc1C(=O)NCc1ncc(C(=O)NO)s1 | 40 | 123 | > 200 | – | – | 0.052 |
| Cn1cccc1C(=O)NCc1ccc(C(=O)NO)s1 | 40 | 202 | > 200 | – | – | 0.019 |
| O=C(NO)c1cc2c(s1)CCN(C(=O)C1CCCCC1)C2 | 40 | 47 | > 200 | 0.162 | < 20 | 0.036 |
| Cn1cccc1C(=O)N1CCc2sc(C(=O)NO)cc2C1 | – | 30 | > 200 | 0.018 | < 20 | 0.024 |
| O=C(NO)c1ccc2c(c1)CCN(S(=O)(=O)c1ccc(C(F)(F)F)cc1)C2 | – | 610 | 25 (≈ 10 µg/mL) | 1.3 | < 20 | 0.06 |
| CC(C)(C)C(=O)N1CCCc2cc(C(=O)NO)ccc2C1 | 40 | > 200 | > 200 | 3.68 | < 20 | 0.49 |
| Cn1cccc1C(=O)N1CCc2cc(C(=O)NO)sc2C1 | – | 14 | > 200 | 0.005 | < 20 | 0.028 |
| O=C(NO)c1ccc2c(c1)CCN(C(=O)C1CCCCC1)C2 | – | 730 | > 200 | 0.54 | < 20 | 0.05 |
| O=C(NO)c1cc2c(s1)CN(C(=O)C1CCCCC1)CC2 | – | 50 | > 200 | 0.05 | < 20 | 0.02 |
| CC(C)(C)C(=O)NCc1ccc(C(=O)NO)cc1 | 40 | 200 | > 200 | – | – | 0.079 |
| O=C(NO)c1ccc2c(c1)CCCN(C(=O)c1ccc(-c3ccccc3)cc1)C2 | 40 | 60 | > 200 | 3.09 | < 20 | 0.12 |
| CC(C)(C)C(=O)N1CCc2ccc(C(=O)NO)cc2CC1 | 40 | 340 | > 200 | 0.58 | < 20 | 0.12 |
| O=C(NO)c1ccc2c(c1)CCN(C(=O)c1ccc(-c3ccccc3)cc1)CC2 | 40 | 340 | > 200 | 2.6 | < 20 | 0.059 |
| CC(C)(C)C(=O)N1CCc2cc(C(=O)NO)sc2C1 | 40 | 71 | > 200 | 0.158 | < 20 | 0.035 |
| O=C(NO)c1ccc2c(c1)CCN(C(=O)C1CCCCCC1)CC2 | 40 | 340 | > 200 | 2 | < 20 | 0.12 |
| Cn1cccc1C(=O)NCc1cnc(C(=O)NO)s1 | – | 8 | > 200 | – | – | 12 |
| CC(C)(C)C(=O)N1CCc2sc(C(=O)NO)cc2C1 | 40 | 64 | > 200 | 0.177 | < 20 | 0.047 |
| O=C(NO)c1ccc2c(c1)CCN(C(=O)C1CCCCCC1)C2 | – | 650 | > 200 | 0.34 | < 20 | 0.054 |
| O=C(NO)c1ccc(CNC(=O)C2CCCCC2)cc1 | 40 | 84 | > 200 | – | – | 0.076 |

From ChEMBL document CHEMBL2429834, “Potent histone deacetylase inhibitors derived from 4-(aminomethyl)-N-hydroxybenzamide with high selectivity for the HDAC6 isoform” (J Med Chem, 2013)
